# Source: PubChem (several laboratories)
# Rows were chosen to be rich in hits. Some 1% of all compounds tested hit in one or more screens of this group.
# VIM-2 inhibitor: inhibitors of Pseudomonas aeruginosa VIM-2 metallo-beta-lactamase; AID 1527; inhibition, % at 5.6 µM; hit rate 0.89% among 290,000; purified VIM-2, nitrocefin hydrolysis, epi-absorbance fluorescence;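 active = inhibition above the mean of all tested compounds plus 3 SD, cutoff set per screening run, cut at about 7.5% in these data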;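 also: red hydrolysis product quenches plate fluorescence so inhibitors raise well fluorescence; 0% = enzyme with DMSO and 100% = DMSO without enzyme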
# ERp5 inh: inhibitors of human ERp5; Q15084; ERp5 insulin aggregation, absorbance 650 nm, 90 min; inhibition, % at 9.99 µM; hit rate 0.05% among 350,000;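 active = mean replicate inhibition above about 25%, with every replicate also reaching it, limit read from the data, passing the limit was not always enough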
# PvdQ acylase: P. aeruginosa PvdQ acylase inhibition; purified PvdQ acylase, fluorescence plate reader; inhibition, % at 10 µM; hit rate 0.063% among 340,000; in the data active = inhibition above about 30%, passing the limit was not always enough;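 also: 0% = vehicle neutral wells and 100% = reference inhibitor wells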
# PglD inh: inhibitors of Campylobacter jejuni PglD acetyltransferase; hit rate 0.098% among 360,000; inhibition, % at 12.5 µM; purified PglD enzyme, DTNB colorimetric CoA detection; in the data active = inhibition above about 16%, passing the limit was not always enough
# PDI turbidity: inhibitors of human protein disulfide isomerase; hit rate 0.052% among 350,000; PDI insulin aggregation turbidity, A650, 90 min; inhibition, % at 10 µM;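 active = mean inhibition across replicates of 30% or more, whatever share of single replicates reach that level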
# Target sequence (P07237 whole entry, looked up): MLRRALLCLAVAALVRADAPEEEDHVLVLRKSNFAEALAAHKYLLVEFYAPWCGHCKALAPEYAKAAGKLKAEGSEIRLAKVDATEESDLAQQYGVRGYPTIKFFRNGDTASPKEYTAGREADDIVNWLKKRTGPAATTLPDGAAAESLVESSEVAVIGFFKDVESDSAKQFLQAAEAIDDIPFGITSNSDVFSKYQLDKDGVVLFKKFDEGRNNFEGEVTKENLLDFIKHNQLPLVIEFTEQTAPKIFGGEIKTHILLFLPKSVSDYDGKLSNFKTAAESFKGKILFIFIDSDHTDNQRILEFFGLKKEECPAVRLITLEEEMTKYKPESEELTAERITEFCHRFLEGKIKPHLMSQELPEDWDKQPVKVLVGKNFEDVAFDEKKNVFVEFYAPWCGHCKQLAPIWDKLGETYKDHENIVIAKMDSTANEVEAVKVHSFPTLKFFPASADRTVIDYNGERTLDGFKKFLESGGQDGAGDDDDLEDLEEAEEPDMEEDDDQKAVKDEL
# IMP-1 inh: blocks Pseudomonas aeruginosa IMP-1 metallo-beta-lactamase. purified IMP-1, nitrocefin hydrolysis, epi-absorbance fluorescence. inhibition, % at 5.6 µM. hit rate 0.45% among 290,000;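 active = inhibition above the mean plus 3 SD of all compounds in the same screening run, cut at about 4.5% in these data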;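 also: 0% = IMP-1 with DMSO and 100% = DMSO wells lacking enzyme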
#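 System – purified recombinant IMP-1 beta-lactamase · Input – IMP-1 dispensed at 0.2 nM · Timing – 15 min preincubation plus 25 min reaction at 25 °C · Signal – Epi-absorbance fluorescence, 480 nm excitation, 530 nm emission · Measure – percent IMP-1 inhibition derived from blank-referenced optical density · Controls – Enzyme-plus-DMSO low control, enzyme-free DMSO high control · Replication – singlicate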
# An asterisk follows results filed as active; / = no result given.
SMILES,VIM-2 inhibitor,ERp5 inh,PvdQ acylase,PglD inh,PDI turbidity,IMP-1 inh
CCCCS(=O)(=O)N1CCC(C(=O)Oc2ccc(Cl)cc2)CC1,-2,1,14,2,-3,-1
NC(=O)COC(=O)c1cccc2c1-c1ccccc1C2=O,7.9*,-2,9,0,6,-4
O=C(Nc1ccc(N2CCCCCC2)cc1)c1ccccc1Cl,-3,4,1,6,-2,-3
O=[N+]([O-])c1ccc(N2CCCCC2)nc1,/,1,39*,3,-3,/
C[C@@H]1CN([C@@H](C)CO)C(=O)c2c(c3ccccc3n2C)-c2ccccc2CO[C@@H]1CN(C)Cc1cccc2c1OCCCO2,/,-3,/,/,/,/
CCCNC(=O)C[C@@H]1C[C@H]2c3cc(NS(C)(=O)=O)ccc3O[C@H]2[C@@H](CO)O1,/,56*,/,3,/,/
Cn1cc(SCC(=O)N2CCOCC2)c2ccccc21,0,-1,-9,-5,/,-2
COc1cc(NC(=O)c2ccco2)c(C(=O)O)cc1OC,-2,/,-4,4,-1,-2
Cc1ccc2c(c1)SC1=NC(c3ccccc3)(C(F)(F)F)NC(=O)N12 (stereo unspecified),-1,/,/,/,/,5.7*
Cc1ccc2nc(N3CCN(C(=O)c4ccco4)CC3)c3nncn3c2c1,4,/,-7,5,1,-4
C[C@@H]1CN([C@@H](C)CO)C(=O)c2cccc(NC(=O)C3CCOCC3)c2O[C@@H]1CN(C)C,/,-1,/,-5,/,/
NC(CCCCCP(=O)(c1ccccc1)c1ccccc1)C(=O)O (stereo unspecified),4,/,/,/,/,28*
O=C(C[C@H]1CC[C@H]2[C@@H](COC[C@H](O)CN2S(=O)(=O)c2ccc(Cl)cc2)O1)N[C@@H]1CCN(Cc2ccccc2)C1,/,5,/,4,/,/
O=c1c2ccccc2oc2ccc(NCCCN3CCOCC3)cc12,9.8*,0,-16,1,-5,0
COCC(=O)Nc1ccc2c(c1)[C@@H]1C[C@@H](CC(=O)NCc3ccccc3OC)O[C@H](CO)[C@@H]1O2,/,/,/,2,/,/
O=C(CCN1C(=O)COc2ccccc21)NCc1ccco1,-1,/,0,2,4,1
C=CCn1c(SCC(C)=O)nc2sc3c(c2c1=O)CCC3,6,2,-4,-1,12,-1
C[C@H](CO)N1C[C@H](C)[C@H](CN(C)C(=O)Nc2ccc(F)cc2)Oc2c(NS(C)(=O)=O)cccc2C1=O,/,0,/,6,/,/
Cc1ccc(C(=O)N/C(=C\c2ccco2)C(=O)NCCCn2ccnc2)cc1,-3,/,2,-3,4,8.8*
COc1ccc(NC(=O)N[C@@H]2C=C[C@@H](CC(=O)NC3CCCCC3)O[C@H]2CO)cc1,/,-2,/,-1,/,/
CCS(=O)(=O)Nc1ccc2c(c1)C(=O)N(C)C[C@H](OC)[C@@H](C)CN(C(=O)C1CC1)[C@H](C)CO2,/,-9,/,-2,/,/
O=C(N/N=C/c1ccc(N2CCOCC2)cc1)C1CC1,-2,2,0,-2,38*,-2
COc1ccc(C[C@@H]2OC3(C=CC(=O)C=C3)O[C@H]2Cc2ccc(OC)cc2)cc1,/,/,-2,/,67*,/
C[C@H](CO)N1C[C@H](C)[C@H](CN(C)CC2CCCCC2)Oc2ccc(NC(=O)Cn3cnnn3)cc2C1=O,/,1,/,6,/,/
CC(C)NC(=O)N(C)C[C@H]1Oc2c(NC(=O)C3CCCCC3)cccc2C(=O)N([C@@H](C)CO)C[C@@H]1C,/,0,/,2,/,/
SMILES,VIM-2 inhibitor,ERp5 inh,PvdQ acylase,PglD inh,PDI turbidity,IMP-1 inh
CCOC(=O)c1c(-c2ccccc2)oc2ccc(OCC)cc12,-2,/,-22,/,1,-1
Fc1ccc(-c2csc(-c3ccccn3)n2)cc1F,1,3,33*,/,-1,1
COCC(=O)N1C[C@@H](C)[C@@H](OC)CN(C)C(=O)c2ccc(NC(=O)Nc3ccccc3)cc2OC[C@@H]1C,/,3,/,-2,/,/
COc1cnc(-c2ccccn2)nc1Oc1ccc(Cl)cc1,6,/,4,4,0,-4
NCCNC(=O)Cn1c(=O)c2c3c(sc2n(Cc2ccccc2)c1=O)CCCC3,8.2*,-4,-2,2,1,-1
COc1ccc2c3c([nH]c2c1)[C@@H](CO)N(C(=O)CN(C)C)CC31CCN(CC2CCCC2)CC1,/,1,/,/,/,/
CCCc1ccc(O)c(N=Cc2cc(Br)cc(OCC)c2O)c1,-2,-4,5,/,-1,5.5*
COc1ccc(NC(=O)Nc2ccc3c(c2)C(=O)N([C@H](C)CO)C[C@H](C)[C@@H](CN(C)CC2CCCCC2)O3)cc1,/,0,/,-7,/,/
CCN(CC)CCNC(=O)CSc1c2c(nc3cc(Cl)ccc13)CCCC2,8.4*,4,-19,/,2,-1
COc1ccc(C(=O)NCCCN2CCOCC2)cc1OC,-3,/,-7,-2,-6,-2
CC(=O)Nc1ccc2c(c1)C(=O)N(C)[C@@H]1CC[C@@H](CC(=O)NCC3CC3)O[C@H]1CO2,/,71*,/,0,/,/
COc1ccc(-c2nn3c(-c4ccncc4)nnc3s2)cc1OC,10*,/,/,/,/,-3
O=C(Nc1cc(C(F)(F)F)ccc1N1CCOCC1)C1Cc2ccccc2CN1C(=O)c1ccco1 (stereo unspecified),0,/,-12,4,10,5.6*
CC(Oc1cc2oc(=O)c3c(c2cc1Cl)CCC3)C(=O)NCCCN1CCCC1=O (stereo unspecified),9.1*,-7,-4,-3,2,-5
COc1ccc(-c2oc3cc(OC)c(O)c(OC)c3c(=O)c2OC)cc1O,12*,5,-5,5,/,-2
Cc1ccc(N2CSC3=C(C#N)C(c4cccs4)CC(=O)N3C2)cc1 (stereo unspecified),0,0,3,-1,/,5.6*
CN1CCN(c2nc(-c3cccc([N+](=O)[O-])c3)nc3ccccc23)CC1,8.6*,1,3,2,-26,1
CN1CCN(C(=O)c2ccc3c(c2)NC(=O)/C(=C/c2ccccc2)S3)CC1,8.0*,-1,-4,1,8,-1
COc1ccc(-c2cc(=O)oc3cc(OCC(=O)N4C[C@H]5C[C@@H](C4)c4cccc(=O)n4C5)ccc23)cc1,2,1,-2,-1,/,-1
COc1ccc(NC(=O)Nc2ccc3c(c2)[C@@H]2C[C@@H](CC(=O)N4CCCCC4)O[C@@H](CO)[C@@H]2O3)cc1,/,-5,/,0,/,/
O=C(NCCCN1CCCCC1)c1ccc2c(c1)NC(=O)C(N1CCCCC1)S2 (stereo unspecified),0,/,0,/,7,5.2*
